Assay [1] concerns the target T1, Amine oxidase [flavin-containing] B (Bos taurus, UniProt P56560).
T1 sequence (P56560 whole entry): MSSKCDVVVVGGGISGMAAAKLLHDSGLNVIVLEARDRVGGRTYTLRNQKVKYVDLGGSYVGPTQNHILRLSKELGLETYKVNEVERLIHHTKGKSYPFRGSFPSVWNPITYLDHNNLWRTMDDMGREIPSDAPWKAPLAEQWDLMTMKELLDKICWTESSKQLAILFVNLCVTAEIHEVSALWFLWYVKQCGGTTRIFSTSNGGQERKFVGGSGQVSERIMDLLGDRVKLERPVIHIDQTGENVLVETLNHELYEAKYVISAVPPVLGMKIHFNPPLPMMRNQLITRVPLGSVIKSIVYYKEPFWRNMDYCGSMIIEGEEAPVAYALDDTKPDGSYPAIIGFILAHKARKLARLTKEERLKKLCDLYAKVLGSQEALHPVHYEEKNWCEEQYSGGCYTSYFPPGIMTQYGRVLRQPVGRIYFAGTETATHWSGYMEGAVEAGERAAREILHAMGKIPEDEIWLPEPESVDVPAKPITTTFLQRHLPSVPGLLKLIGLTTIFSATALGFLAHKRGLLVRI
As to the kind of experiment: Inhibition of bovine brain MAOB using kynuramine as a substrate after 30 mins by spectrofluorometric method. In a few lines: (§1)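 Mitochondria isolated from beef brain were pretreated for 30 min at 38 °C with 1 μM L-deprenyl to isolate MAO-A, or with 1 μM clorgyline to isolate MAO-B. Compounds in DMSO were preincubated for 30 min at 38 °C in potassium phosphate buffer at pH 7.4. Kynuramine was then added at four concentrations (5 μM–0.1 mM final) for 30 min.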

The species entered for assay [2] is Bos taurus. As to the kind of experiment: Selectivity index, ratio of Ki for bovine MAOB to Ki for bovine MAOA. In a few lines:
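Selectivity was calculated as Ki(MAO-B)/Ki(MAO-A). Each Ki came from a Dixon plot of kynuramine deamination by beef brain mitochondria, with 1 μM clorgyline present for MAO-B or 1 μM L-deprenyl for MAO-A, read fluorimetrically.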

The target of assay [3] is T2, Amine oxidase [flavin-containing] A (Bos taurus, UniProt P21398).
T2 sequence (P21398 whole entry): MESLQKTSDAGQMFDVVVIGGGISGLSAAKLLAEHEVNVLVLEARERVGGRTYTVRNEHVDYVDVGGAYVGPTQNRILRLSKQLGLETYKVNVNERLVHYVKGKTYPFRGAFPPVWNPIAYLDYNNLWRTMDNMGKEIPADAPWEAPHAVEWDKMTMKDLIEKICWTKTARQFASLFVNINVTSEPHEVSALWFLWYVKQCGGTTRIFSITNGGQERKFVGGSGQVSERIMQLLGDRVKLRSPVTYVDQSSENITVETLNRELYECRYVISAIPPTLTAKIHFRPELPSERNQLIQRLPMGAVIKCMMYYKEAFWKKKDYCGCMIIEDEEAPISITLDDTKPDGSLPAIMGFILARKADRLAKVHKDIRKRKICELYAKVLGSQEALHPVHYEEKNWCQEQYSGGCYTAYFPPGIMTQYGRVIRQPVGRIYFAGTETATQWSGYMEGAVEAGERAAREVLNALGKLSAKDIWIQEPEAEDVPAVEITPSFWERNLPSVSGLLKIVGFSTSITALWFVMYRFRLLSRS
As to the kind of experiment: Inhibition of bovine brain MAOA using kynuramine as a substrate after 30 mins by spectrofluorometric method. In short, it runs like this: as §1

As for `CCn1ccc(N2C[C@H](CN)OC2=O)c1`, the inhibition constant (Ki) in assay [1] came to 25 µM; in assay [3] it was 0.13 µM. In addition, in assay [2], the Ratio Ki worked out at 192.

In the case of `CCn1ccc(N2C[C@H](CO)OC2=O)c1`, the Ki in assay [1] amounted to 0.3 µM; in assay [3], 0.003 µM. Moreover, the Ratio Ki in assay [2] was found to be 100.

With `CNC[C@H]1CN(c2ccn(C)c2)C(=O)O1`, the figures for the inhibition constant Ki in assay [1] and in assay [3] were greater than 100 µM and 0.007 µM, respectively. Besides, the Ratio Ki in assay [2] is greater than 14300.

As to `Cn1ccc(N2C[C@H](CN)OC2=O)c1`, the values for the inhibition constant Ki in assay [1] and in assay [3] were 180 µM and 0.01 µM, respectively. Moreover, the Ratio Ki in assay [2] turned out to be 18000.

For the compound `C=CCn1ccc(N2C[C@H](CN=[N+]=[N-])OC2=O)c1`, the values for the Ki in assay [1] and in assay [3] were 100 µM and 0.004 µM, respectively. In addition, the Ratio Ki in assay [2] was found to be 25000.

As for `Cn1ccc(N2C[C@H](CO)OC2=O)c1`, the Ki in assay [1] was greater than 10 µM; in assay [3], 1 µM. The Ratio Ki in assay [2] was greater than 10.

Consider `COC[C@H]1CN(c2ccc(OCC[C@@H](O)C(F)(F)F)cc2)C(=O)O1` [BEFLOXATONE], for which the inhibition constant (Ki) in assay [1] came to 0.22 µM; in assay [3] it was 0.0025 µM. In assay [2], the Ratio Ki is 88.

In the case of `COC[C@H]1CN(c2ccn(C)c2)C(=O)O1`, the Ki was determined as 170 µM in assay [1] and 0.3 µM in assay [3]. Further, the Ratio Ki in assay [2] was found to be 567.

As to `Cn1ccc(N2C[C@H](CN=[N+]=[N-])OC2=O)c1`, the figures for the inhibition constant (Ki) in assay [1] and in assay [3] were 360 µM and 0.2 µM, respectively. Moreover, the Ratio Ki in assay [2] was found to be 1800.

For `C=CCn1ccc(N2C[C@H](CO)OC2=O)c1`, the Ki is 625 µM in assay [1] and 0.35 µM in assay [3]. Moreover, the Ratio Ki in assay [2] was 1790.

Take `C=CCn1ccc(N2C[C@H](COC)OC2=O)c1`: the Ki in assay [1] was 200 µM; in assay [3], 0.001 µM. Further, the Ratio Ki in assay [2] was 200000.

Consider `C=CCn1ccc(N2C[C@H](CNC)OC2=O)c1`, for which the Ki amounted to 2 µM in assay [1] and 0.1 µM in assay [3]. In addition, in assay [2], the Ratio Ki stood at 20.

For `CCn1ccc(N2C[C@H](COC)OC2=O)c1`, the Ki in assay [1] is 1.3 µM; in assay [3], 0.0006 µM. For the same compound, the Ratio Ki in assay [2] came out at 2170.

Regarding `CCn1ccc(N2C[C@H](CNC)OC2=O)c1`, the Ki stood at 18 µM in assay [1] and 0.08 µM in assay [3]. Moreover, in assay [2], the Ratio Ki stood at 225.

Regarding `CCn1ccc(N2C[C@H](CN=[N+]=[N-])OC2=O)c1`, the Ki in assay [1] is 20 µM; in assay [3], 0.0008 µM. Besides, the Ratio Ki in assay [2] was 25000.

For the compound `C=CCn1ccc(N2C[C@H](CN)OC2=O)c1`, the Ki in assay [1] amounted to 8 µM; in assay [3], 0.7 µM. The Ratio Ki in assay [2] came to 11.

As a reminder, the Ki is a measure of affinity in units of concentration, obtained from inhibition or displacement.

Source of the values: ChEMBL document CHEMBL1938282 (J Med Chem, 2011).
